Source: PubChem BioAssay AID540295 (The Scripps Research Institute Molecular Screening Center, 2011)
Among all 360,000 compounds or so, about 1,700 (0.47%) were called active. The sample as a whole holds a higher share of actives than the screen did. A number with no mark means an inactive call.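 How the source made its calls: active means inhibition above its plate's cutoff, the mean of tested wells on that plate plus 3 SD (cut at about 29% in these data); inactive means the rest.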

Target: Melanocortin receptor 4 (Homo sapiens) (UniProt P32245)
Test: blockers of MC4R Gs-cAMP response – cell-based, TR-FRET, antagonist arm of biased-ligand search, primary screen (AID 540295);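 further: 0% = Melanotan II alone and 100% = Melanotan II plus saturating MCL0020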
Conditions: MC4R-expressing cells, MTII-stimulated cAMP, LANCE TR-FRET; at 6.5 µM; stronger effect = higher value
Outline: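 Assay system: human MC4R-expressing U2OS cells; reagent: Melanotan II stimulation of cells; dosing: 6.5 µM single dose; timing: compound 30 min, challenge 1 h, detection 1 h; signal: TR-FRET cAMP assay; replicates: one well per compound, no replicates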

Sequence of Melanocortin receptor 4 (Homo sapiens) (P32245 whole entry, looked up): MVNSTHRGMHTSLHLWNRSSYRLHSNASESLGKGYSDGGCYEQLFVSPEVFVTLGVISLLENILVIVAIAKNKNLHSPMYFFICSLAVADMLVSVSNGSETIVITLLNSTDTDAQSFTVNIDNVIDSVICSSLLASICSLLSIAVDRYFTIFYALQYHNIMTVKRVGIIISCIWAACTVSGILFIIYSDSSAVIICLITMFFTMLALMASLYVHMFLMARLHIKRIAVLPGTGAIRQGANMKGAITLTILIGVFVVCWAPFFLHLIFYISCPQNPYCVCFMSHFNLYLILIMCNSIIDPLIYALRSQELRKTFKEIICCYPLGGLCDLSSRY

Row | SMILES | inhibition
1 | CC1(C)C(=O)Nc2ccccc2N1C(=O)COC(=O)Cn1cnc2ccccc2c1=O | 13.1%
2 | COc1cccc(NC(=O)c2nn(-c3ccc(OC)cc3OC)c(=O)c3ccccc23)c1 | -1.09%
3 | CCCc1nc2oc3c(OCC)ncnc3c2c2c1COC(C)(C)C2 | 2.51%
4 | Cn1c(SCc2c(F)cccc2Cl)nnc1-c1cnccn1 | -3.89%
5 | COc1cc(NC(=O)c2cc(-c3ccc(F)cc3OC(C)C)n[nH]2)cc(OC)c1OC | 19.5%
6 | CSc1nnc2c(n1)OC(c1ccsc1)N(C(C)=O)c1ccccc1-2 (configuration not stated) | 3.07%
7 | COC(=O)COc1ccc(C2NC(=O)NC(C)=C2C(=O)NCc2ccccc2)cc1OC (configuration not stated) | 21.9%
8 | O=C(COC(=O)c1cnc(Cl)c(Cl)c1)NCc1ccco1 | 10.1%
9 | COc1ccc(CCNC(=O)COC(=O)c2ncc(Cl)c(Cl)c2Cl)cc1OC | 14.8%
10 | C[C@H]([C@@H](O)[C@@H](O)[C@@H](C)C(C)(C)C)[C@H]1CC[C@H]2C3CC[C@H]4C[C@H](OS(=O)(=O)O)[C@@H](OS(=O)(=O)O)C[C@]4(C)[C@H]3CC[C@]12C (some centres not stated) | 9.52%
11 | COc1ccc(CCNC(=O)CSCc2ccc(Br)cc2)cc1OC | 1.08%
12 | Cc1ccccc1-n1nnnc1SCCCC(=O)c1ccc(F)cc1 | 0.07%
13 | CCN1CCN(c2nc(Nc3cc(OC)ccc3OC)nc(Nc3cc(OC)ccc3OC)n2)CC1 | 12.3%
14 | COc1ccc(Oc2c(Cl)cnn(-c3ccccc3)c2=O)cc1 | 54.6% (active)
15 | Cc1ccnc(NC(=O)c2ccc(Cl)c([N+](=O)[O-])c2)c1 | 23.3%
16 | COc1ccc(CCCNC(=O)C2Cc3c(-c4cccc(C(N)=O)c4)ccnc3O2)cc1 (configuration not stated) | 2.69%
17 | CCCNc1ncnc2sc(C)c(C)c12 | -9.19%
18 | CCCCOC(=O)CNc1nnc(SCC(=O)OCC)[nH]c1=O | 60.6% (active)
19 | Cc1nnc(N/N=C/c2ccccn2)[nH]c1=O | -1.07%
20 | O=C(c1cnc(Cl)c(Cl)c1)N1CCN(S(=O)(=O)c2ccc(F)cc2)CC1 | 19.3%
21 | Cc1ccc(NC(=O)C(C)OC(=O)C2CC3CCCC(C2)C3=O)cc1S(=O)(=O)N1CCOCC1 (configuration not stated) | -1.35%
22 | C=Cn1c(C(=O)O)ccc1-c1ccc(OC)cc1 | 28.8% (active)
23 | COC(=O)C1=C(C(=O)OC)C(c2cc([N+](=O)[O-])ccc2O)c2sc(=O)[nH]c2S1 (configuration not stated) | 33.3% (active)
24 | CC(Sc1ccc(S(=O)(=O)N2CCN(C)CC2)cn1)C(=O)NC1CCCC(C)C1C (configuration not stated) | -2.08%
25 | CC(=O)Nc1ccc(Sc2ccccc2C(=O)N2CCCC2)cn1 | 32% (active)
26 | O=C(Nc1nnc(Cc2ccc(Cl)cc2)s1)c1cccnc1 | 33.8% (active)
27 | Cc1nnc(SCC(=O)N2CCOCC2)[nH]c1=O | 2.07%
